Assays:
[1] = tested on: HCT116 cells; assay: MTT assay, HCT116; format: cell-based; conditions: Homo sapiens, HCT-116, 48 h
Method in brief: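 STR-authenticated, mycoplasma-tested HCT116 cells were grown in 10 % FBS medium at 37 °C. They were seeded in 96-well plates, left to attach overnight, and exposed to increasing concentrations of test compound for 48 h. DMSO-treated cells were the control. MTT formazan was solubilized and read at 570 nm. Experiments were repeated thrice, with SEM error bars.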

[2] = tested on: HeLa cells; assay: MTT assay, HeLa; format: cell-based; conditions: Homo sapiens, 48 h
Method in brief: (§1)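 Cells were STR-authenticated and mycoplasma-tested (HEK was a gift; the others were from a national cell repository). They were cultured with 10 % FBS at 37 °C, with or without 5 % CO2, then plated in 96-well plates and allowed to attach overnight. Test compound was added at increasing concentrations for 48 h. Solubilized MTT formazan absorbance was read at 570 nm. At least three independent experiments were run.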

[3] = tested on: MDA-MB-231 cells; assay: MTT assay, MDA-MB-231; format: cell-based; conditions: Homo sapiens, MDA-MB-231, 48 h
Method in brief: as §1

[4] = tested on: HEK cells; assay: MTT assay, normal kidney cells HEK; format: cell-based, Human; conditions: for IC50: Homo sapiens, HEK293, 48 h
Method in brief: as §1

[5] = tested on: HCT116 cells; assay: Foci formation assay; format: cell-based, Human; conditions: HCT116, 12 days, crystal violet
[6] = tested on: HCT116 cells; assay: Acridine orange/PI dual staining; format: cell-based, Human; conditions: HCT116, 48 h
[7] = tested on: HCT116 cells; assay: Hoechst/PI double staining; format: cell-based, Human; conditions: HCT116, 48 h

SMILES | IC50 [1] | IC50 [2] | IC50 [3] | IC50 [4] | toxicity towards normal cell lines ([4]; HeK) | colony formation [5] | propidium iodide uptake (live/dead cells) [6] | propidium iodide uptake and nuclear membrane deformation [7]
O=C(Nc1ccccc1)c1cc(-c2ccccc2)nc2ccc(-c3ccccc3)cc12 [Compound 7h, N,2,6-triphenylquinoline-4-carboxamide] | 41.6 ± 0.11 µM | 43.3 ± 0.31 µM | 46.3 ± 0.18 µM | > 50 µM |  |  |  | 
COc1cccc2c1C(=O)c1c(O)c3c(c(O)c1C2=O)C[C@@](O)(C(=O)CO)C[C@@H]3O[C@H]1C[C@H](N)[C@H](O)[C@H](C)O1 [Doxorubicin, reference compound] | 1.26 ± 0.09 µM | 5.04 ± 0.41 µM | 5.32 ± 0.11 µM | 8.23 ± 0.73 µM |  |  |  | 
COc1ccc(F)cc1-c1ccc2nc(-c3ccc(F)cc3)cc(C(=O)Nc3ccccc3)c2c1 [Compound 7j, 6-(5-Fluoro-2-methoxyphenyl)-2-(4-fluorophenyl)-N-phenylquinoline-4-carboxamide] | 42.5 ± 0.23 µM | > 50 µM | > 50 µM | > 50 µM |  |  |  | 
COc1ccc(F)cc1-c1ccc2nc(-c3ccccc3)cc(C(=O)Nc3ccccc3)c2c1 [Compound 7i, 6-(5-Fluoro-2-methoxyphenyl)-N,2-diphenylquinoline-4-carboxamide] | 44.2 ± 0.08 µM | > 50 µM | > 50 µM | > 50 µM |  |  |  | 
COc1ccc(-c2cc(C(=O)Nc3ccccc3)c3cc(-c4cc(F)ccc4OC)ccc3n2)cc1 [Compound 7b, 6-(5-Fluoro-2-methoxyphenyl)-2-(4-methoxyphenyl)-N-phenylquinoline-4-carboxamide] | 43.3 ± 0.53 µM | 41.6 ± 0.58 µM | > 50 µM | > 50 µM |  |  |  | 

More lines, main results first:

IC50 [1] | IC50 [2] | IC50 [3] | SMILES | IC50 [4] | toxicity towards normal cell lines ([4]; HeK) | colony formation [5] | propidium iodide uptake (live/dead cells) [6] | propidium iodide uptake and nuclear membrane deformation [7]
41.8 ± 0.16 µM | 42.4 ± 0.37 µM | > 50 µM | COc1ccc(-c2cc(C(=O)Nc3ccccc3)c3cc(-c4cc(Cl)ccc4F)ccc3n2)cc1 [Compound 7c, 6-(5-Chloro-2-fluorophenyl)-2-(4-methoxyphenyl)-N-phenylquinoline-4-carboxamide] | > 50 µM |  |  |  | 
> 50 µM | > 50 µM | > 50 µM | COc1ccc(-c2cc(C(=O)Nc3ccccc3)c3cc(-c4cnc(Cl)c(C)c4)ccc3n2)cc1 [Compound 7g, 6-(6-Chloro-5-methylpyridin-3-yl)-2-(4-methoxyphenyl)-N-phenylquinoline-4-carboxamide] | > 50 µM |  |  |  | 
35.6 ± 0.06 µM | 41.3 ± 0.06 µM | 39.2 ± 0.13 µM | COc1ccc(-c2cc(C(=O)Nc3ccccc3)c3cc(-c4ccccc4)ccc3n2)cc1 [Compound 7a, 2-(4-methoxyphenyl)-N,6-diphenylquinoline-4-carboxamide] | > 50 µM | less toxicity towards normal cell lines | inhibit colony formation of colon cancer cells in a concentration dependent manner | propidium iodide uptake in concentration dependent manner | uptake of propidium iodide in concentration dependent manner with nuclear membrane deformation in dead cells
39.8 ± 0.11 µM | 38.3 ± 0.25 µM | > 50 µM | COc1ccc(-c2cc(C(=O)Nc3ccccc3)c3cc(-c4ccc(Cl)cc4)ccc3n2)cc1 [Compound 7d, 6-(4-chlorophenyl)-2-(4-methoxyphenyl)-N-phenylquinoline-4-carboxamide] | > 50 µM |  |  |  | 
> 50 µM | > 50 µM | > 50 µM | COc1ccc(-c2cc(C(=O)Nc3ccccc3)c3cc(-c4cc(C)ccc4F)ccc3n2)cc1 [Compound 7f, 6-(2-Fluoro-5-methylphenyl)-2-(4-methoxyphenyl)-N-phenylquinoline-4-carboxamide] | > 50 µM |  |  |  | 
> 50 µM | > 50 µM | > 50 µM | COc1ccc(-c2cc(C(=O)Nc3ccccc3)c3cc(-c4cccs4)ccc3n2)cc1 [Compound 7e, 2-(4-methoxyphenyl)-N-phenyl-6-(thiophen-2-yl)quinoline-4-carboxamide] | > 50 µM |  |  |  | 
